Measured values published in ChEMBL document CHEMBL4373711, “Development of 3,5-Dinitrophenyl-Containing 1,2,4-Triazoles and Their Trifluoromethyl Analogues as Highly Efficient Antitubercular Agents Inhibiting Decaprenylphosphoryl-β-d-ribofuranose 2'-Oxidase” (J Med Chem, 2019).
In brackets after ≈: the same amount, converted by molar mass.

Key:
Assay type in all cases: functional
[1] = tested on: Mycobacterium tuberculosis; experiment: Antimycobacterial activity against Mycobacterium tuberculosis H37Rv CNCTC My 331/88 after 14 days; conditions: H37Rv CNCTC My 331/88, 336 h
Outline: (§1)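 M. tuberculosis strains (H37Rv and clinical MDR/XDR isolates) tested by microdilution in Šula's semisynthetic medium. Compounds were dissolved in DMSO and tested at 32 to 0.03 µM in twofold steps. Inoculum was a 1.0 McFarland suspension diluted 10-3. Plates were incubated at 37 °C and read at 14 and 21 days.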

[2] = tested on: Mycobacterium tuberculosis; experiment: Antimycobacterial activity against Mycobacterium tuberculosis H37Rv CNCTC My 331/88 after 21 days; conditions: H37Rv CNCTC My 331/88, 504 h; outline: as §1
[3] = tested on: Mycobacterium avium; experiment: Antimycobacterial activity against Mycobacterium avium CNCTC My 330/88 after 14 days; conditions: CNCTC My 330/88, 336 h
Outline: (§2)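 M. avium was tested by microdilution in Šula's semisynthetic medium, with compounds dissolved in DMSO and serially diluted from 1000 down to 1. Inoculum was a 1.0 McFarland suspension diluted 10-5. Plates were incubated at 37 °C and read at 14 and 21 days. […] Isoniazid and rifampicin served as standards.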

[4] = tested on: Mycobacterium avium; experiment: Antimycobacterial activity against Mycobacterium avium CNCTC My 330/88 after 21 days; conditions: CNCTC My 330/88, 504 h; outline: as §2
[5] = tested on: Mycobacterium kansasii; experiment: Antimycobacterial activity against Mycobacterium kansasii CNCTC My 235/80 after 7 days; conditions: CNCTC My 235/80, 168 h
Outline: (§3)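 Microdilution in Šula's semisynthetic medium; compounds in DMSO at 32–0.03 µM. Inoculum from 1.0 McFarland suspension diluted 10-4. […] Isoniazid and rifampicin as reference drugs.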

[6] = tested on: Mycobacterium kansasii; experiment: Antimycobacterial activity against Mycobacterium kansasii CNCTC My 235/80 after 14 days; conditions: CNCTC My 235/80, 336 h; outline: as §3
[7] = tested on: Mycobacterium kansasii; experiment: Antimycobacterial activity against Mycobacterium kansasii CNCTC My 235/80 after 21 days; conditions: CNCTC My 235/80, 504 h; outline: as §3
[8] = tested on: Mycobacterium kansasii; experiment: Antimycobacterial activity against Mycobacterium kansasii 6509/96 after 7 days; conditions: 6509/96, 168 h; outline: as §3
[9] = tested on: Mycobacterium kansasii; experiment: Antimycobacterial activity against Mycobacterium kansasii 6509/96 after 14 days; conditions: 6509/96, 336 h; outline: as §3
[10] = tested on: Mycobacterium kansasii; experiment: Antimycobacterial activity against Mycobacterium kansasii 6509/96 after 21 days; conditions: 6509/96, 504 h; outline: as §3

| SMILES | MIC99 [1] | MIC99 [2] | MIC99 [3] | MIC99 [4] | MIC99 [5] | MIC99 [6] | MIC99 [7] | MIC99 [8] | MIC99 [9] | MIC99 [10] |
| --- | --- | --- | --- | --- | --- | --- | --- | --- | --- | --- |
| CCn1c(SCc2cc([N+](=O)[O-])cc([N+](=O)[O-])c2)nnc1-c1ccccc1 | 2 µM (≈ 0.771 µg/mL) | 4 µM (≈ 1.54 µg/mL) | 250 µM (≈ 96.4 µg/mL) | 250 µM (≈ 96.4 µg/mL) | 2 µM (≈ 0.771 µg/mL) | 2 µM (≈ 0.771 µg/mL) | 4 µM (≈ 1.54 µg/mL) | 2 µM (≈ 0.771 µg/mL) | 4 µM (≈ 1.54 µg/mL) | 4 µM (≈ 1.54 µg/mL) |
| O=[N+]([O-])c1cc(-c2nnc(SCc3ccc(Br)cc3)n2Cc2ccccc2)cc(C(F)(F)F)c1 | 1 µM (≈ 0.549 µg/mL) | 1 µM (≈ 0.549 µg/mL) | 250 µM (≈ 137 µg/mL) | 250 µM (≈ 137 µg/mL) | 0.5 µM (≈ 0.275 µg/mL) | 1 µM (≈ 0.549 µg/mL) | 1 µM (≈ 0.549 µg/mL) | 0.5 µM (≈ 0.275 µg/mL) | 1 µM (≈ 0.549 µg/mL) | 2 µM (≈ 1.1 µg/mL) |
| O=[N+]([O-])c1cc(CSc2nnc(-c3ccccc3)n2-c2ccccc2)cc([N+](=O)[O-])c1 | 4 µM (≈ 1.73 µg/mL) | 4 µM (≈ 1.73 µg/mL) | > 1000 µM | > 1000 µM | 2 µM (≈ 0.867 µg/mL) | 4 µM (≈ 1.73 µg/mL) | 8 µM (≈ 3.47 µg/mL) | 2 µM (≈ 0.867 µg/mL) | 4 µM (≈ 1.73 µg/mL) | 8 µM (≈ 3.47 µg/mL) |
| O=[N+]([O-])c1cc(CSc2nnc(-c3ccccc3)n2Cc2ccc(Br)cc2)cc([N+](=O)[O-])c1 | 2 µM (≈ 1.05 µg/mL) | 2 µM (≈ 1.05 µg/mL) | 250 µM (≈ 132 µg/mL) | 250 µM (≈ 132 µg/mL) | 2 µM (≈ 1.05 µg/mL) | 4 µM (≈ 2.11 µg/mL) | 4 µM (≈ 2.11 µg/mL) | 2 µM (≈ 1.05 µg/mL) | 4 µM (≈ 2.11 µg/mL) | 4 µM (≈ 2.11 µg/mL) |
| O=[N+]([O-])c1ccc(-c2nnc(SCc3cc([N+](=O)[O-])cc([N+](=O)[O-])c3)n2Cc2ccccc2)cc1 | 4 µM (≈ 1.97 µg/mL) | 4 µM (≈ 1.97 µg/mL) | 250 µM (≈ 123 µg/mL) | 250 µM (≈ 123 µg/mL) | 2 µM (≈ 0.985 µg/mL) | 4 µM (≈ 1.97 µg/mL) | 4 µM (≈ 1.97 µg/mL) | 2 µM (≈ 0.985 µg/mL) | 4 µM (≈ 1.97 µg/mL) | 8 µM (≈ 3.94 µg/mL) |
| O=C(NNC(=S)NCc1ccccc1)c1cc([N+](=O)[O-])cc([N+](=O)[O-])c1 | 8 µM (≈ 3 µg/mL) | 8 µM (≈ 3 µg/mL) | 62 µM (≈ 23.3 µg/mL) | 62 µM (≈ 23.3 µg/mL) | 32 µM (≈ 12 µg/mL) | 32 µM (≈ 12 µg/mL) | 32 µM (≈ 12 µg/mL) | 16 µM (≈ 6.01 µg/mL) | 16 µM (≈ 6.01 µg/mL) | 16 µM (≈ 6.01 µg/mL) |
| O=[N+]([O-])c1cc(Cn2c(SCc3ccc(Cl)cc3)nnc2-c2ccccc2)cc([N+](=O)[O-])c1 | 8 µM (≈ 3.86 µg/mL) | 16 µM (≈ 7.71 µg/mL) | 250 µM (≈ 120 µg/mL) | 250 µM (≈ 120 µg/mL) | 4 µM (≈ 1.93 µg/mL) | 8 µM (≈ 3.86 µg/mL) | 16 µM (≈ 7.71 µg/mL) | 16 µM (≈ 7.71 µg/mL) | 32 µM (≈ 15.4 µg/mL) | 32 µM (≈ 15.4 µg/mL) |
| NNC(=O)c1ccncc1 [ISONIAZID] | – | – | > 250 µM | > 250 µM | > 250 µM | > 250 µM | > 250 µM | 2 µM (≈ 0.274 µg/mL) | 4 µM (≈ 0.549 µg/mL) | 4 µM (≈ 0.549 µg/mL) |
| Cn1c(SCc2cc([N+](=O)[O-])cc([N+](=O)[O-])c2)nnc1-c1ccccc1 | 4 µM (≈ 1.49 µg/mL) | 4 µM (≈ 1.49 µg/mL) | 125 µM (≈ 46.4 µg/mL) | 250 µM (≈ 92.8 µg/mL) | 4 µM (≈ 1.49 µg/mL) | 8 µM (≈ 2.97 µg/mL) | 16 µM (≈ 5.94 µg/mL) | 4 µM (≈ 1.49 µg/mL) | 8 µM (≈ 2.97 µg/mL) | 16 µM (≈ 5.94 µg/mL) |
| Cc1ccc(-c2nnc(SCc3cc([N+](=O)[O-])cc([N+](=O)[O-])c3)n2Cc2ccccc2)cc1 | 4 µM (≈ 1.85 µg/mL) | 4 µM (≈ 1.85 µg/mL) | 250 µM (≈ 115 µg/mL) | 250 µM (≈ 115 µg/mL) | 4 µM (≈ 1.85 µg/mL) | 4 µM (≈ 1.85 µg/mL) | 4 µM (≈ 1.85 µg/mL) | 4 µM (≈ 1.85 µg/mL) | 4 µM (≈ 1.85 µg/mL) | 4 µM (≈ 1.85 µg/mL) |
| O=[N+]([O-])c1cc(CSc2nnc(CCCCCO)n2Cc2ccccc2)cc([N+](=O)[O-])c1 | 16 µM (≈ 7.32 µg/mL) | 32 µM (≈ 14.6 µg/mL) | > 1000 µM | > 1000 µM | 8 µM (≈ 3.66 µg/mL) | 16 µM (≈ 7.32 µg/mL) | 32 µM (≈ 14.6 µg/mL) | 16 µM (≈ 7.32 µg/mL) | 32 µM (≈ 14.6 µg/mL) | 32 µM (≈ 14.6 µg/mL) |
| O=C(NNC(=S)NCc1ccc(Cl)cc1Cl)c1cc([N+](=O)[O-])cc([N+](=O)[O-])c1 | 8 µM (≈ 3.55 µg/mL) | 8 µM (≈ 3.55 µg/mL) | 16 µM (≈ 7.11 µg/mL) | 32 µM (≈ 14.2 µg/mL) | 16 µM (≈ 7.11 µg/mL) | 16 µM (≈ 7.11 µg/mL) | 16 µM (≈ 7.11 µg/mL) | 16 µM (≈ 7.11 µg/mL) | 16 µM (≈ 7.11 µg/mL) | 16 µM (≈ 7.11 µg/mL) |
| CCCCCCCCSc1nnc(-c2cc([N+](=O)[O-])cc(C(F)(F)F)c2)n1Cc1ccccc1 | 2 µM (≈ 0.985 µg/mL) | 2 µM (≈ 0.985 µg/mL) | 250 µM (≈ 123 µg/mL) | 250 µM (≈ 123 µg/mL) | 1 µM (≈ 0.493 µg/mL) | 2 µM (≈ 0.985 µg/mL) | 2 µM (≈ 0.985 µg/mL) | – | – | – |
| COc1ccc(CSc2nnc(-c3ccccc3)n2Cc2cc([N+](=O)[O-])cc([N+](=O)[O-])c2)cc1 | 16 µM (≈ 7.64 µg/mL) | 16 µM (≈ 7.64 µg/mL) | 250 µM (≈ 119 µg/mL) | 250 µM (≈ 119 µg/mL) | > 32 µM | > 32 µM | – | > 32 µM | > 32 µM | – |
| O=[N+]([O-])c1cc(CSc2nnc(-c3ccccc3)[nH]2)cc([N+](=O)[O-])c1 | 2 µM (≈ 0.715 µg/mL) | 4 µM (≈ 1.43 µg/mL) | 62 µM (≈ 22.2 µg/mL) | 125 µM (≈ 44.7 µg/mL) | 4 µM (≈ 1.43 µg/mL) | 8 µM (≈ 2.86 µg/mL) | 8 µM (≈ 2.86 µg/mL) | 4 µM (≈ 1.43 µg/mL) | 8 µM (≈ 2.86 µg/mL) | 16 µM (≈ 5.72 µg/mL) |
| O=[N+]([O-])c1cc(CSc2nnc(-c3ccc(Cl)c(Cl)c3)n2Cc2ccccc2)cc([N+](=O)[O-])c1 | 2 µM (≈ 1.03 µg/mL) | 2 µM (≈ 1.03 µg/mL) | 250 µM (≈ 129 µg/mL) | 250 µM (≈ 129 µg/mL) | 1 µM (≈ 0.516 µg/mL) | 2 µM (≈ 1.03 µg/mL) | 2 µM (≈ 1.03 µg/mL) | 2 µM (≈ 1.03 µg/mL) | 4 µM (≈ 2.07 µg/mL) | 4 µM (≈ 2.07 µg/mL) |
| Cc1ccc(-c2nnc(SCc3cc([N+](=O)[O-])cc(C(F)(F)F)c3)n2Cc2ccccc2)cc1 | > 32 µM | > 32 µM | 250 µM (≈ 121 µg/mL) | 250 µM (≈ 121 µg/mL) | > 32 µM | > 32 µM | > 32 µM | > 32 µM | > 32 µM | > 32 µM |
| CCNC(=S)NNC(=O)c1cc([N+](=O)[O-])cc([N+](=O)[O-])c1 | > 32 µM | > 32 µM | 1000 µM (≈ 313 µg/mL) | 1000 µM (≈ 313 µg/mL) | > 32 µM | > 32 µM | > 32 µM | > 32 µM | > 32 µM | > 32 µM |
